These results are taken from ChEMBL document CHEMBL4270568, “Identification, structural modification, and dichotomous effects on human immunodeficiency virus type 1 (HIV-1) replication of ingenane esters from Euphorbia kansui” (Eur J Med Chem, 2018).

Data set [1] in a line: Selectivity index, ratio of CC50 for human MT4 cells to EC50 for Human immunodeficiency virus 1 NL4-3 infected in human MT4 cells. It is filed as toxicity, cell-based. As to conditions: read-out: Ratio CC50/EC50. Put shortly: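 SI = CC50/EC50. CC50 is from a 3-day CytoTox-Glo assay on MT4 cells. EC50 is from MT4 cells infected with 50 TCID50/well NL4-3 Nanoluc-sec and given graded compound, with supernatant luciferase read on day 3 as 50% reduction.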

Another data set concerns MT4. Nature of the data set: Cytotoxicity against human MT4 cells after 3 days by CytoTox-Glo assay. It is filed as cell-based. The following applies: mt4, 72 h. Put shortly: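 MT4 cells cultured for 3 days with various compound concentrations. Cytotoxicity is read by CytoTox-Glo following the manufacturer's protocol. CC50 = concentration causing 50% reduction of cell viability.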

The subject of data set [2] is Human immunodeficiency virus 1. Nature of the data set: Antiviral activity against Human immunodeficiency virus 1 NL4-3 infected in human MT4 cells measured on day 3 post infection by Nano-Glo luciferase reporter gene assay. It is filed as functional, organism-based. The following applies: Human immunodeficiency virus 1, NL4-3, MT4, 72 h. Put shortly: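 HIV-1 NL4-3 Nanoluc-sec reporter virus at 50 TCID50/well infects MT4 cells (1 × 10⁵ cells/mL) in the presence of graded compound concentrations. On day 3 post-infection, supernatant is assayed for secreted NanoLuc luciferase.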

Data set [3] concerns Human immunodeficiency virus 1. Nature of the data set: Reactivation of latent HIV1 infected in human J-Lat A2 cells assessed as increase in GFP expression at 10 to 50 nM after 72 hrs by flow cytometric method. It is filed as functional, organism-based. Put shortly:
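J-Lat (A2) cells (1×10⁶ cells/well) incubated with various concentrations of latency reversing agents at 37 °C for 72 h. GFP-expressing cells are quantified by flow cytometry.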

The subject of data set [4] is Human immunodeficiency virus 1. Nature of the data set: Reactivation of latent HIV1 infected in human U1 cells assessed as increase in p24 production after 72 hrs by ELISA. It is filed as functional, organism-based. As to conditions: Human immunodeficiency virus 1, U1, 72 h. Put shortly:
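Latently infected U1 cells (2×10⁵ cells/mL) incubated with various compound concentrations at 37 °C for 72 h. Culture supernatant p24 is measured by ELISA. EC50 = concentration activating p24 production by 50%, fitted by non-linear regression.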

Data set [5] concerns Human immunodeficiency virus 1. As to the kind of experiment: Potency index, ratio AZT EC50 to test compound EC50 for Human immunodeficiency virus 1 NL4-3 infected in human MT4 cells. It is filed as functional.
Data set [6] is described as follows: Cytotoxicity against human U937 cells after 3 days by CytoTox-Glo assay. It is filed as cell-based, U-937. Put shortly:
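U937 cytotoxicity is run by the same method as for MT4: 3-day culture with various compound concentrations, CytoTox-Glo read-out, and CC50 taken as 50% reduction of viability.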

Molecules are shown by their SMILES. The source made the active and inactive calls. No cut-off for these calls is given here.

Turning to `CC1=C[C@@H]2C(=O)[C@]3(C=C(C)[C@H](OC(=O)c4ccccc4)[C@@]3(O)[C@@H]1O)[C@H](C)C[C@@H]1[C@H]2C1(C)C`, in data set [1], the selectivity ratio was above 302. In addition, in the data set with MT4, the CC50 was above 9200 nM. This compound also gave an EC50 in data set [2] of 30.5 nM.
`CC1=C[C@@H]2C(=O)[C@]3(C=C(C)[C@H](O)[C@@]3(O)[C@@H]1OC(=O)c1ccccc1)[C@H](C)C[C@@H]1[C@H]2C1(C)C`: the selectivity ratio in data set [1] is above 216. The cytotoxic concentration (CC50) in the data set with MT4 is above 9200 nM. The compound also had a half-maximal effective concentration (EC50) in data set [2] of 42.6 nM.
On the same counts, the results for `CC1=C[C@]23C(=O)[C@@H](C=C(CO)[C@@H](O)[C@]2(O)[C@H]1O)[C@H]1[C@@H](C[C@H]3C)C1(C)C` [INGENOL] are above 10, above 11500 nM and above 11500 nM.
In the same order, the values of `COc1ccc(C(=O)O[C@@H]2C(C)=C[C@@H]3C(=O)[C@]4(C=C(C)[C@H](O)[C@@]24O)[C@H](C)C[C@@H]2[C@H]3C2(C)C)cc1` are above 20, above 8600 nM and 434 nM.
For the compound `C/C=C/C(=O)O[C@@H]1C(C)=C[C@@H]2C(=O)[C@]3(C=C(C)[C@H](O)[C@@]13O)[C@H](C)C[C@@H]1[C@H]2C1(C)C`, the selectivity ratio in data set [1] is above 16. In addition, the CC50 in the data set with MT4 was above 10000 nM. Besides, in data set [2], the 50% effective concentration (EC50) stood at 630 nM.
With `CC1=C[C@@H]2C(=O)[C@]3(C=C(C)[C@H](O)[C@@]3(O)[C@@H]1OC(=O)/C=C/c1ccccc1)[C@H](C)C[C@@H]1[C@H]2C1(C)C`, the selectivity ratio in data set [1] is above 22. The compound further yielded a half-maximal cytotoxic concentration (CC50) with MT4 above 8700 nM. For the same compound, a half-maximal effect in data set [2] (EC50) was put at 396 nM.
`COc1ccc(C(=O)O[C@H]2C(C)=C[C@]34C(=O)[C@@H](C=C(C)[C@@H](O)[C@]23O)[C@H]2[C@@H](C[C@H]4C)C2(C)C)cc1`: the selectivity ratio in data set [1] is above 64. Moreover, the half-maximal cytotoxic concentration (CC50) in the data set on MT4 was above 8600 nM. In data set [2], this compound yielded a half-maximal effective concentration (EC50) of 134 nM.
Turning to `CC1=C[C@@H]2C(=O)[C@]3(C=C(C)[C@H](O)[C@@]3(O)[C@@H]1OC(=O)c1ccc3ccccc3c1)[C@H](C)C[C@@H]1[C@H]2C1(C)C`, the selectivity ratio in data set [1] is above 179. This compound also came in with a CC50 with MT4 above 8200 nM. Also, the EC50 in data set [2] turned out to be 15.5 nM.
In the same order, the values of `CCCCCCCCCCCC(=O)O[C@@]12C[C@@H](C)[C@]34C=C(C)[C@H](O)[C@@]3(O)[C@H](O)C(CO)=C[C@H](C4=O)[C@@H]1C2(C)C` are above 273, above 9200 nM and 33.7 nM.
In the same order, the values of `CC(=O)OCC1=C[C@@H]2C(=O)[C@]3(C=C(C)[C@H](O)[C@@]3(O)[C@@H]1O)[C@H](C)C[C@@H]1[C@H]2C1(C)C` are above 10, above 10300 nM and 1080 nM.
With `C/C=C/C(=O)O[C@H]1C(C)=C[C@]23C(=O)[C@@H](C=C(C)[C@@H](O)[C@]12O)[C@H]1[C@@H](C[C@H]3C)C1(C)C`, in data set [1], the selectivity ratio was above 17. The half-maximal cytotoxic concentration (CC50) in the data set on MT4 is above 10000 nM. The compound also had an EC50 in data set [2] of 600 nM.
In the same order, the values of `CC1=C[C@@H]2C(=O)[C@]3(C=C(C)[C@H](OC(=O)/C=C/c4ccccc4)[C@@]3(O)[C@@H]1O)[C@H](C)C[C@@H]1[C@H]2C1(C)C` are above 45, above 8700 nM and 188 nM.
Turning to `Cc1cn([C@H]2C[C@H](N=[N+]=[N-])[C@@H](CO)O2)c(=O)[nH]c1=O` [ZIDOVUDINE], the half-maximal cytotoxic concentration (CC50) in the data set on MT4 is above 400 nM.
Take `CC1=C[C@@H]2C(=O)[C@]3(C=C(C)[C@H](OC(=O)c4ccc5ccccc5c4)[C@@]3(O)[C@@H]1O)[C@H](C)C[C@@H]1[C@H]2C1(C)C`: in data set [1], the selectivity ratio is above 543. The compound also yielded a CC50 with MT4 above 8200 nM. The same compound came in with a concentration for a half-maximal effect (EC50) in data set [2] of 15.1 nM.
For `C/C=C(\C)C(=O)O[C@H]1C(C)=C[C@]23C(=O)[C@@H](C=C(C)[C@@H](O)[C@]12O)[C@H]1[C@@H](C[C@H]3C)C1(C)C`, in data set [1], the selectivity ratio was above 46. The response in data set [2] was half-maximal at 209 nM (EC50).
Regarding `CCCCCCCCCCCC(=O)O[C@@]12C[C@@H](C)[C@]34C=C(C)[C@H](OC(=O)C(C)C(C)C)[C@@]3(O)[C@H](O)C(CO)=C[C@H](C4=O)[C@@H]1C2(C)C` (some centres undefined), in data set [1], the selectivity ratio is above 7500. The cytotoxic concentration (CC50) with MT4 is above 6200 nM. Besides, it took 0.8 nM to reach a half-maximal effect in data set [2] (EC50).
For the compound `C/C=C(/C)C(=O)O[C@H]1C(C)=C[C@]23C(=O)[C@@H](C=C(C)[C@@H](O)[C@]12O)[C@H]1[C@@H](C[C@H]3C)C1(C)C`, the selectivity ratio in data set [1] was above 22.8. For the same compound, the CC50 in the data set on MT4 was above 9700 nM. Also, a half-maximal response in data set [2] (EC50) required 426 nM.
On the same counts, the results for `CCCCCCCC(=O)O[C@H]1C(C)=C[C@]23C(=O)[C@@H](C=C(C)[C@@H](O)[C@]12O)[C@H]1[C@@H](C[C@H]3C)C1(C)C` are above 59.9, above 8700 nM and 145 nM.
On to `CC(=O)O[C@H]1C(C)=C[C@]23C(=O)[C@@H](C=C(C)[C@@H](OC(=O)c4ccccc4)[C@]12O)[C@H]1[C@@H](C[C@H]3C)C1(C)C`, for which the selectivity ratio in data set [1] was above 23. Moreover, in the data set with MT4, the CC50 is above 8400 nM. This compound also had a concentration for a half-maximal effect (EC50) in data set [2] of 367 nM.
Take `CC1=C[C@@H]2C(=O)[C@]3(C=C(C)[C@H](O)[C@@]3(O)[C@@H]1O)[C@H](C)C[C@@H]1[C@H]2C1(C)C`: the selectivity ratio in data set [1] is above 10. This compound gave a CC50 in the data set on MT4 above 12000 nM. The EC50 in data set [2] was above 12000 nM.
`C/C=C(/C)C(=O)O[C@H]1C(C)=C[C@]23C(=O)[C@@H](C=C(CO)[C@@H](O)[C@]12O)[C@H]1[C@@H](C[C@H]3C)C1(C)C` [INGENOL MEBUTATE]: the selectivity ratio in data set [1] is above 2070. Moreover, in the data set with MT4, the CC50 is above 9300 nM. For the same compound, the result in data set [3] was Active. Moreover, the results for the EC50 in data set [4] and in data set [2] were 4.2 nM and 4.5 nM, respectively.
In the case of `CC1=C[C@]23C(=O)[C@@H](C=C(CO)[C@@H](O)[C@]2(O)[C@H]1OC(=O)c1ccc2ccccc2c1)[C@H]1[C@@H](C[C@H]3C)C1(C)C`, the selectivity ratio in data set [1] is above 6150. For the same compound, in the data set on MT4, the half-maximal cytotoxic concentration (CC50) was above 8000 nM. The result in data set [3] was Active. Moreover, the 50% effective concentration (EC50) amounted to 2.4 nM in data set [4] and 1.3 nM in data set [2]. Moreover, the “Ratio EC50” value in data set [5] was 10. In addition, the cytotoxic concentration (CC50) at 72 h in data set [6] was above 20000 nM.
